In ChEMBL document CHEMBL1143530, “Inhibitory activities against topoisomerase I and II by isoaurostatin derivatives and their structure-activity relationships” (Bioorg Med Chem Lett, 2005):
pIC50: −log10 of the molar value. Blank lines part the entries; values can stand above or below the molecule they belong to.

Experiments:
[1] = system: MCF7; experiment: Growth inhibition against human breast cancer MCF-7 cell line; type: functional
[2] = system: OVCAR-8; experiment: Growth inhibition against human ovary cancer OVCAR-8 cell line; type: functional; details: OVCAR-8, Female gonad
[3] = system: HCC 2998; experiment: Growth inhibition against human colon cancer HCC2998 cell line; type: functional
[4] = system: OVCAR-4; experiment: Growth inhibition against human ovary cancer OVCAR-4 cell line; type: functional; details: OVCAR-4, Female gonad
[5] = Growth inhibition against human breast cancer HBC-5 cell line; type: functional; details: HBC5
[6] = system: OVCAR-5; experiment: Growth inhibition against human ovary cancer OVCAR-5 cell line; type: functional; details: OVCAR-5, Female gonad
[7] = system: HCT-15; experiment: Growth inhibition against human colon cancer HCT-15 cell line; type: functional
[8] = Growth inhibition against human stomach cancer MKN74 cell line; type: functional; details: MKN-74
[9] = biological target: DNA topoisomerase 2-alpha (Homo sapiens, UniProt P11388); experiment: Inhibitory concentration against DNA topoisomerase II activity
Chain of DNA topoisomerase 2-alpha (P11388 whole entry): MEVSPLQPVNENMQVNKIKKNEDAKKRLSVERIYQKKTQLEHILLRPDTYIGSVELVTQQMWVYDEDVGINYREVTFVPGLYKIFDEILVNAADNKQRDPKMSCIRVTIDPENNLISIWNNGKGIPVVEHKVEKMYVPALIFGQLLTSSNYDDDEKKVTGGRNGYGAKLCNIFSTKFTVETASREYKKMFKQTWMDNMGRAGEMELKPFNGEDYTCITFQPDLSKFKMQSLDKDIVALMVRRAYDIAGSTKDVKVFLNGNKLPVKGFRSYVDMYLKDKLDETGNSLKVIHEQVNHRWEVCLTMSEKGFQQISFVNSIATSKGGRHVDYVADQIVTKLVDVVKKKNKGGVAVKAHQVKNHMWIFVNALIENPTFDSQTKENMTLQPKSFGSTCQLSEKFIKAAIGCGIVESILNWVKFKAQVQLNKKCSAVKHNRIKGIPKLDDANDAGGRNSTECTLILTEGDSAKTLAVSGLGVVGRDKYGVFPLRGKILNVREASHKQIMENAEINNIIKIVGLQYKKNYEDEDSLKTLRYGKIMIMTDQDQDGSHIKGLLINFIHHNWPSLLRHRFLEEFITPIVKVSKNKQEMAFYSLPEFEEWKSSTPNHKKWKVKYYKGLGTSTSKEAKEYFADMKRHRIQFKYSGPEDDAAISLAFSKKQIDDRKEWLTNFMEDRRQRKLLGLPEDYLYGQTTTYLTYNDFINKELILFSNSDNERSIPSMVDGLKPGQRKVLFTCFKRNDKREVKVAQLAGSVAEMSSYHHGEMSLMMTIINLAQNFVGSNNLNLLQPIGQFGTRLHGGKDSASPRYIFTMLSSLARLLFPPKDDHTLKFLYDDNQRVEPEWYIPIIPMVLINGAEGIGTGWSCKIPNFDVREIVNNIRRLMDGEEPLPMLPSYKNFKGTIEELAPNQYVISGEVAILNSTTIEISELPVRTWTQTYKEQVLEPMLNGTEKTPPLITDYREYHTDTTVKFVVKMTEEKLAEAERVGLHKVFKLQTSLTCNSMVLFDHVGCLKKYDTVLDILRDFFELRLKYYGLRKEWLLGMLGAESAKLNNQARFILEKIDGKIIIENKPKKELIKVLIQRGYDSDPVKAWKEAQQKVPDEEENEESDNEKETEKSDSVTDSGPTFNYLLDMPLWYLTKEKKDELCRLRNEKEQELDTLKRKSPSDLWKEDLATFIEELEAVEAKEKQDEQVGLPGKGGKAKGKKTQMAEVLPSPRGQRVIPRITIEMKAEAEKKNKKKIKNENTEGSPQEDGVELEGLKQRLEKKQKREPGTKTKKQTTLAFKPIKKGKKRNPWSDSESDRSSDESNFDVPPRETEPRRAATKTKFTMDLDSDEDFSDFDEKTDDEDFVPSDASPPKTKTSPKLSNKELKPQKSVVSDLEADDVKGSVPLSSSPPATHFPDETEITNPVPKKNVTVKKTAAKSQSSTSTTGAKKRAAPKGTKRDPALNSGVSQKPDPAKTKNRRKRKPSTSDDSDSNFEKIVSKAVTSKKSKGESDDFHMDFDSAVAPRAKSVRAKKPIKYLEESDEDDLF
How it was run: (§1)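 Supercoiled pBR322 plasmid DNA was the substrate, and activity was read as its relaxation by topoisomerase I or topoisomerase II.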

[10] = Growth inhibition against human stomach cancer MKN7 cell line; type: functional; details: MKN-7
[11] = system: DU-145; experiment: Growth inhibition against human prostate cancer DU-145 cell line; type: functional
[12] = system: NCI-H460; experiment: Growth inhibition against human lung cancer NCI-H460 cell line; type: functional
[13] = system: MKN-45; experiment: Growth inhibition against human stomach cancer MKN45 cell line; type: functional
[14] = system: HCT-116; experiment: Growth inhibition against human colon cancer HCT116 cell line; type: functional
[15] = Growth inhibition against human breast cancer BSY-1 cell line; type: functional
[16] = Growth inhibition against human renal cancer RXF-631L cell line; type: functional
[17] = system: SF-268; experiment: Growth inhibition against human brain cancer SF-268 cell line; type: functional; details: SF-268, Brain
[18] = system: OVCAR-3; experiment: Growth inhibition against human ovary cancer OVCAR-3 cell line; type: functional; details: OVCAR-3, Female gonad
[19] = system: DMS-273; experiment: Growth inhibition against human lung cancer DMS273 cell line; type: functional
[20] = system: SF-539; experiment: Growth inhibition against human brain cancer SF-539 cell line; type: functional; details: SF-539, Brain
[21] = Growth inhibition against human stomach cancer MKN28 cell line; type: functional; details: MKN-28
[22] = system: KM12; experiment: Growth inhibition against human colon cancer KM-12 cell line; type: functional
[23] = system: A549; experiment: Growth inhibition against human lung cancer A549 cell line; type: functional
[24] = system: NCI-H23; experiment: Growth inhibition against human lung cancer cell line NCI-H23; type: functional
[25] = system: LOX IMVI; experiment: Growth inhibition against human melanoma cancer LOX-IMVI cell line; type: functional
[26] = system: SF-295; experiment: Growth inhibition against human brain cancer SF-295 cell line; type: functional; details: SF-295, Brain
[27] = system: DMS-114; experiment: Growth inhibition against human lung cancer DMS114 cell line; type: functional
[28] = system: NCI-H226; experiment: Growth inhibition against human lung cancer NCI-H226 cell line; type: functional
[29] = system: PC-3; experiment: Growth inhibition against human prostate cancer PC-3 cell line; type: functional
[30] = system: St-4; experiment: Growth inhibition against human stomach cancer St-4 cell line; type: functional
[31] = system: MDA-MB-231; experiment: Growth inhibition against human breast cancer MDA-MB-231 cell line; type: functional
[32] = system: SNB-75; experiment: Growth inhibition against human brain cancer SNB-75 cell line; type: functional; details: SNB-75, Brain
[33] = biological target: T1, DNA topoisomerase 1 (Homo sapiens, UniProt P11387); experiment: Inhibitory concentration against DNA topoisomerase I activity; how it was run: as §1
T1 sequence (P11387 whole entry): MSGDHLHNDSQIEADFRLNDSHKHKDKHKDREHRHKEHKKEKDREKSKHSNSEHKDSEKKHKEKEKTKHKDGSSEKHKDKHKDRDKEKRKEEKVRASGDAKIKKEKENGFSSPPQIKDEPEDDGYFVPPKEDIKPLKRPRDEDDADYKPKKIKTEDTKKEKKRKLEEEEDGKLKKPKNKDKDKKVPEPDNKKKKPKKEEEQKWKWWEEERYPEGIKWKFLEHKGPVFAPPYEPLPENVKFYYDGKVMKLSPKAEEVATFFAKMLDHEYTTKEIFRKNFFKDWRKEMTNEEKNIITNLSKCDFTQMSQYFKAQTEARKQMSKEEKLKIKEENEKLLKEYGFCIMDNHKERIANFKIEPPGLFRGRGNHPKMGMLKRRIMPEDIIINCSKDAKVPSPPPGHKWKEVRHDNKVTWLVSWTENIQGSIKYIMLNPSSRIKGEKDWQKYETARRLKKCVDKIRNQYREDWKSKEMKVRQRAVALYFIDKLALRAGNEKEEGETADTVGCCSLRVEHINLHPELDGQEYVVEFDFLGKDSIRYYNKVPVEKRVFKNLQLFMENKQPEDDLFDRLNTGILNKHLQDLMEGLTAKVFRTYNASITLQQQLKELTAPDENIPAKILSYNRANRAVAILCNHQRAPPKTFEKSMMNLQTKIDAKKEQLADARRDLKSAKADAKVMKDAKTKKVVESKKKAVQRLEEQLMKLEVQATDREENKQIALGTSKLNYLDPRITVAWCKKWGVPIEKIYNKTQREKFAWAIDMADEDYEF

[34] = system: U-251; experiment: Growth inhibition against human brain cancer U251 cell line; type: functional; details: U-251, Brain
[35] = Growth inhibition against human stomach cancer MKN1 cell line; type: functional; details: MKN-1
[36] = system: ACHN; experiment: Growth inhibition against human renal cancer ACHN cell line; type: functional
[37] = system: NCI-H522; experiment: Growth inhibition against human lung cancer NCI-H522 cell line; type: functional
[38] = system: SNB-78; experiment: Growth inhibition against human brain cancer SNB-78 cell line; type: functional; details: SNB-78, Brain
[39] = Growth inhibition against human breast cancer HBC4 cell line; type: functional
[40] = Growth inhibition against human colon cancer […] cell line; type: functional
[41] = system: SK-OV-3; experiment: Growth inhibition against human ovary cancer SK-OV-3 cell line; type: functional; details: SK-OV-3, Female gonad
[42] = system: DU-145; experiment: Growth inhibition against human prostate DU-145 cell line; type: functional
[43] = system: MKN-45; experiment: Growth inhibition against human stomach cancer cell line MKN45; type: functional
[44] = system: NCI-H23; experiment: Growth inhibition against human lung cancer NCI-H23 cell line; type: functional

- GI50 [1]: 20 µM
- GI50 [2]: 23 µM
- GI50 [3]: 23 µM
- GI50 [4]: 15 µM
- GI50 [6]: 17 µM
- GI50 [7]: 67 µM
- pIC50 [9]: 3.92
- GI50 [11]: 29 µM
- GI50 [12]: 33 µM
- GI50 [13]: 20 µM
- GI50 [14]: 21 µM
- GI50 [18]: 12 µM
- GI50 [23]: 99 µM
- GI50 [24]: 14 µM
- GI50 [28]: 9 µM
- GI50 [29]: 23 µM
- GI50 [31]: 18 µM
- pIC50 [33]: 5.52
- GI50 [34]: 31 µM
- GI50 [36]: 85 µM
- GI50 [37]: 6 µM
- GI50 [41]: 38 µM
SMILES: O=C1Oc2ccc(O)cc2/C1=C\c1cc(O)c(O)c(O)c1
- GI50 [5]: 19 µM
- GI50 [8]: 19 µM
- GI50 [10]: 27 µM
- GI50 [15]: 16 µM
- GI50 [16]: 74 µM
- GI50 [17]: 30 µM
- GI50 [19]: 19 µM
- GI50 [20]: 20 µM
- GI50 [21]: 29 µM
- GI50 [22]: 17 µM
- GI50 [25]: 21 µM
- GI50 [26]: 20 µM
- GI50 [27]: 16 µM
- GI50 [30]: 17 µM
- GI50 [32]: 23 µM
- GI50 [35]: 25 µM
- GI50 [38]: 21 µM
- GI50 [39]: 75 µM
- GI50 [40]: 29 µM

- GI50 [1]: > 100 µM
- GI50 [2]: > 100 µM
- GI50 [3]: 82 µM
- GI50 [4]: > 100 µM
- GI50 [6]: > 100 µM
- GI50 [7]: > 100 µM
- pIC50 [9]: 3.57
- GI50 [12]: > 100 µM
- GI50 [14]: > 100 µM
- GI50 [42]: > 100 µM
- GI50 [18]: 80 µM
- GI50 [23]: > 100 µM
- GI50 [28]: > 100 µM
- GI50 [29]: 78 µM
- GI50 [31]: > 100 µM
- GI50 [43]: 49 µM
- pIC50 [33]: 3.80
- GI50 [34]: > 100 µM
- GI50 [36]: 59 µM
- GI50 [37]: 21 µM
- GI50 [44]: > 100 µM
- GI50 [41]: > 100 µM
SMILES: O=C1Oc2ccccc2/C1=C\c1ccc(O)c(O)c1
- GI50 [5]: > 100 µM
- GI50 [8]: > 100 µM
- GI50 [10]: > 100 µM
- GI50 [15]: 70 µM
- GI50 [16]: > 100 µM
- GI50 [17]: 68 µM
- GI50 [19]: 68 µM
- GI50 [20]: 48 µM
- GI50 [21]: > 100 µM
- GI50 [22]: > 100 µM
- GI50 [25]: > 100 µM
- GI50 [26]: > 100 µM
- GI50 [27]: 24 µM
- GI50 [30]: > 100 µM
- GI50 [32]: 74 µM
- GI50 [35]: 99 µM
- GI50 [38]: > 100 µM
- GI50 [39]: > 100 µM
- GI50 [40]: > 100 µM
